From ChEMBL document CHEMBL2331285, “Optimization of 3,5-dimethylisoxazole derivatives as potent bromodomain ligands” (J Med Chem, 2013)
Activity calls are given as the source filed them. The rule behind the calls is not given here.

Legend:
[1] = target: Bromodomain-containing protein 4 (Homo sapiens, UniProt O60885); test: Binding affinity to human BRD4 bromodomain 1 using H4Ac4 peptide by amplified luminescent proximity homogeneous assay
[2] = tested on: U2OS; test: Cytotoxicity against human U2OS cells after 24 hrs by WST-1 assay; format: functional, cell-based
[3] = tested on: MV4-11; test: Cytotoxicity against human MV4-11 cells after 72 hrs by MTS assay; format: functional, cell-based; details: MV4-11, 72 h
[4] = tested on: HeLa; test: Cytotoxicity against human HeLa cells after 24 hrs by WST-1 assay; format: functional, cell-based
[5] = target: CREB-binding protein (Homo sapiens, UniProt Q92793); test: Binding affinity to CREBBP bromodomain (unknown origin) using H3K56Ac peptide by amplified luminescent proximity homogeneous assay
[6] = tested on: A549; test: Cytotoxicity against human A549 cells after 72 hrs by MTS assay; format: functional, cell-based; details: A549, 72 h
[7] = tested on: NCI-H1975; test: Cytotoxicity against human NCI-H1975 cells after 72 hrs by MTS assay; format: functional, cell-based; details: NCI-H1975, 72 h
[8] = tested on: NCI-H1975; test: Cytotoxicity against human NCI-H1975 cells after 10 to 14 days by crystal violet staining based clonogenic survival assay; format: functional, cell-based
[9] = species on record: Homo sapiens; test: Selectivity ratio of IC50 for CREBBP bromodomain to IC50 for human BRD4 bromodomain 1 (unknown origin)
Method in brief: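 IC50 ratio, both values from AlphaScreen peptide displacement (protein and peptide 50 nM each, duplicates, sigmoidal fit). BRD4(1) used biotinylated tetra-acetylated H4 peptide (SGRGK(Ac)GGK(Ac)GLGK(Ac)GGAK(Ac)RHRK-biotin); CREBBP used biotinylated H3K56Ac peptide.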

Sequence of CREB-binding protein (Q92793 whole entry): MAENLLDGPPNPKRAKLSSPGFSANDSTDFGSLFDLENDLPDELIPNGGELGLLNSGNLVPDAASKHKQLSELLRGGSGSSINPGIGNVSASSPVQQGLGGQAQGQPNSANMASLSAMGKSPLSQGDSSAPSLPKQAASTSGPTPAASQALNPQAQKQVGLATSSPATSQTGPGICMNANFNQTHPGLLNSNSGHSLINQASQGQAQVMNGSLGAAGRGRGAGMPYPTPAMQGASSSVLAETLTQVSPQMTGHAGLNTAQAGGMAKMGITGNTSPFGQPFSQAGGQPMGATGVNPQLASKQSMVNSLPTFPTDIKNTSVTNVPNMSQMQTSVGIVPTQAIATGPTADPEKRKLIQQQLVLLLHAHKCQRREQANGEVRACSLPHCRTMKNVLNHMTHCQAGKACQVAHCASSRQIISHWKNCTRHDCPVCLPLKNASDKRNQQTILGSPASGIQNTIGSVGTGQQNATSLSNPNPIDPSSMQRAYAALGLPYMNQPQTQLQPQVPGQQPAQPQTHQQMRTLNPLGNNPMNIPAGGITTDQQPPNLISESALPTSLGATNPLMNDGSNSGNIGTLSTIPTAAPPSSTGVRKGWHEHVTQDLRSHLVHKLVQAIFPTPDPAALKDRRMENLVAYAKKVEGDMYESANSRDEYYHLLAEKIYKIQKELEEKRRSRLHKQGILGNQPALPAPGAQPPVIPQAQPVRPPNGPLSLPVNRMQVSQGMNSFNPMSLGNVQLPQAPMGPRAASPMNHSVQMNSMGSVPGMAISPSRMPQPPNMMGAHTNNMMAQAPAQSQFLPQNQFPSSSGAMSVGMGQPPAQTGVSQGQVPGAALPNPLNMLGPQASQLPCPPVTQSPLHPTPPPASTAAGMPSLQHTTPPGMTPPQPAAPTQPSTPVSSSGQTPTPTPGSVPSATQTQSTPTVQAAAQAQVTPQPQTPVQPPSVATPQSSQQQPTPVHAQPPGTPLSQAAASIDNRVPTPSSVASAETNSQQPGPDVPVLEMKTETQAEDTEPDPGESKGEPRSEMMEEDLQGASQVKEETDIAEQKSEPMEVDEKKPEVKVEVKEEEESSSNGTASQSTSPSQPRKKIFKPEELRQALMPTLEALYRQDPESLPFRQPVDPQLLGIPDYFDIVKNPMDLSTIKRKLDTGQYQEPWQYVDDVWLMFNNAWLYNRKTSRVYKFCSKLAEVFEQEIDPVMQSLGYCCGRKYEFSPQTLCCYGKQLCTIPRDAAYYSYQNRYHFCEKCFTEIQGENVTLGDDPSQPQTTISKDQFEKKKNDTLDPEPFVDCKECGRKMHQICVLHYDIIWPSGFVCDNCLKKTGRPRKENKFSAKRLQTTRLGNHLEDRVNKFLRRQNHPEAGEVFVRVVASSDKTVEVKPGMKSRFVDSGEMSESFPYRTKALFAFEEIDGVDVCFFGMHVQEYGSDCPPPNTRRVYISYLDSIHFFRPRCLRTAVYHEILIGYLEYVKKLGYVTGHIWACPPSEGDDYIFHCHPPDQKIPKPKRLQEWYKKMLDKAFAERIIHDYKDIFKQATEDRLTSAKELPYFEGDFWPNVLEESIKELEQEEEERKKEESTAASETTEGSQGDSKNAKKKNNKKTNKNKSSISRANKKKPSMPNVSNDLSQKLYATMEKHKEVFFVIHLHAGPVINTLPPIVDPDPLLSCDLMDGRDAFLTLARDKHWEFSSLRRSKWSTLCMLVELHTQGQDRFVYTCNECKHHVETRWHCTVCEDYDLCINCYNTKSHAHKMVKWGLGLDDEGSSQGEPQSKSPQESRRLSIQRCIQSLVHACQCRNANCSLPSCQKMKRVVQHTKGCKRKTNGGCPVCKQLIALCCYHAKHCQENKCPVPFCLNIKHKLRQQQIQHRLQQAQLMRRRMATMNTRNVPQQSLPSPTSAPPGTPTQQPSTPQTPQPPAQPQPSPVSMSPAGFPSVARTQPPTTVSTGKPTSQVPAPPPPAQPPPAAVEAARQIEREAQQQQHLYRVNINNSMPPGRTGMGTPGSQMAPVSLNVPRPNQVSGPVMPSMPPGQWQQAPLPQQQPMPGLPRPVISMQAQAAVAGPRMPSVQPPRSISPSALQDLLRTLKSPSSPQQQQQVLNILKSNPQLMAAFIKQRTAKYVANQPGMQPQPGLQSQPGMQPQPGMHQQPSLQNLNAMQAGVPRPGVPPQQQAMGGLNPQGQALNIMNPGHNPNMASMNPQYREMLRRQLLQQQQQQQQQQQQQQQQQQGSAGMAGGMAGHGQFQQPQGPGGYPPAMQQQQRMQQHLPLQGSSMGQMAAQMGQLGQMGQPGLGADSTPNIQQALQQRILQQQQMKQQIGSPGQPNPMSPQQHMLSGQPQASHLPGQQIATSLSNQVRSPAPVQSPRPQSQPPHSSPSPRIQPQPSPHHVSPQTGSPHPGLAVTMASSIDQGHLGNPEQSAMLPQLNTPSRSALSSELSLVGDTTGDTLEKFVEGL

Structure (SMILES) | IC50 [1] | IC50 [2] | IC50 [4] | IC50 [5] | further results
Cc1noc(C)c1-c1cc(O)cc(C(=O)c2ccccc2)c1 | 544 nM |  |  |  | 
Cc1sc2c(c1C)C(c1ccc(Cl)cc1)=N[C@@H](CC(=O)OC(C)(C)C)c1nnc(C)n1-2 |  | > 100 µM | > 100 µM |  | IC50 [3]: 242 nM
COc1cc(-c2c(C)noc2C)cc(C(O)c2ccccc2)c1 (stereo not given) | 1360 nM |  |  | 3960 nM | 
Cc1noc(C)c1-c1cc(OCCO)cc(C(O)c2ccccc2)c1 (stereo not given) | 1170 nM |  |  | 2810 nM | 
COCCOc1cc(-c2c(C)noc2C)cc(C(O)c2ccccc2)c1 (stereo not given) | 1380 nM |  |  | 2070 nM | 
Cc1noc(C)c1-c1cc(O)cc(C(O)c2ccccc2)c1 (racemic) |  | > 100 µM | > 100 µM |  | IC50 [6]: > 10 µM; IC50 [7]: > 10 µM; Activity [8]: Active
CC(=O)Oc1cc(-c2c(C)noc2C)cc(C(O)c2ccccc2)c1 (racemic) |  | > 100 µM | > 100 µM | 2480 nM | IC50 [6]: > 10 µM; IC50 [7]: > 10 µM; Activity [8]: Active
CCOc1cc(-c2c(C)noc2C)cc(C(C)O)c1 (stereo not given) |  |  |  |  | Ratio IC50 [9]: 6
CCOc1cc(-c2c(C)noc2C)cc(C(O)c2ccccc2)c1 (stereo not given) | 640 nM |  |  | 4100 nM | Ratio IC50 [9]: 6
